Reference: publication PMC4317571 (Structure (London, England : 1993), 2015)
Where no end group is shown, it is not given here. Me2 = dimethyl on the lysine side-chain amine

How the values were obtained:
p53K382me2 in U2OS cells = assay: Immunoblot of immunoprecipitated p53: anti-p53K382me2 reactivity; assay type: cell-based, human
In short: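 Sub-confluent U2OS cells were grown in DMEM with 10% FBS and left untreated or given doxorubicin for 4 h. TSA (400 nM) was given for 1 h, in combined treatment added 3 h after doxorubicin. Cells were lysed in Tris pH 7.4/NaCl/Triton buffer with inhibitors. p53 was pulled down from 1 mg protein on DO-1 agarose overnight at 4 °C and eluted non-reducing at 70 °C. Blots were probed overnight at 4 °C with anti-K382me2 and a light-chain-specific secondary.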

[1] = tested on: p300/CBP at p53 target regions; assay: p300 ChIP-seq enrichment at p53 target regions; assay type: cell-based; details: meta-analysis of public ChIP-seq data, mouse ES cells
GST 53BP1-TTD = assay: Biotinylated p53 peptide microarray binding of GST-tagged 53BP1 TTD; details: biotinylated p53 peptides; four replicate array binding experiments
In short: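 Biotinylated p53 C-terminal peptides (residues 366–390) printed on streptavidin-coated glass slides, then probed with GST-tagged 53BP1 TTD. Binding is shown as normalized mean intensity on a 0 (undetectable) to 1 (strong) scale from four replicate array experiments. Agreement between duplicate arrays was assessed by linear regression correlation.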

[2] = tested on: anti-p53K382me2 antibodies; assay: Dot-blot reactivity of anti-p53K382me2 antibody toward p53 peptides; assay type: binding, rabbit; details: relative to p53K381acK382me2 peptide, residues 377–386
53BP1 TTD, wild type = 53BP1 TTD, wild type (Homo sapiens, UniProt Q12888); assay: NMR binding to 53BP1 TTD; details: 15N-labeled TTD, peptide titrated in
Chain of 53BP1 TTD, wild type (Q12888 1484-1603 limits assumed): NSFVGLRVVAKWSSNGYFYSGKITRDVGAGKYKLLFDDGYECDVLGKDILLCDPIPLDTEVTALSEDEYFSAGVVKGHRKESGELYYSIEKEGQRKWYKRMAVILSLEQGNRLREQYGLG

With `CC(/C=C/C(=O)NO)=C\[C@@H](C)C(=O)c1ccc(N(C)C)cc1` [TSA] the “p53K382me2 level under basal conditions (in words)” value (p53K382me2 in U2OS cells; basal, with TSA 400 nM, 1 h) was “little p53K382me2 was present”.

For `COc1cccc2c1C(=O)c1c(O)c3c(c(O)c1C2=O)C[C@@](O)(C(=O)CO)C[C@@H]3O[C@H]1C[C@H](N)[C@H](O)[C@H](C)O1` [doxorubicin], the “p53K382me2 level in immunoprecipitated p53 (in words)” value (p53K382me2 in U2OS cells; doxorubicin 4 h (5 µg/mL in legend, 0.5 µg/mL in method)) was “increased substantially” and the “p300/CBP at p53 target regions (in words)” value [1] was “enrichment of p300/CBP”.

With “p53K370me2: p53 CTD peptide dimethylated at K370 (SSHLK(Me2)SKKGQSTSRHKKLMFKTEGP; also: biotin label, position not given here)” the “GST-TTD binding in peptide microarray (in words)” value (“GST-TTD binding” below) (GST 53BP1-TTD) was “more weakly”.

With “p53K372me2: p53 CTD peptide dimethylated at K372 (SSHLKSK(Me2)KGQSTSRHKKLMFKTEGP; also: biotin label, position not given here)” the “GST-TTD binding” value (GST 53BP1-TTD) was “more weakly”.

For “p53K382me2: p53 peptide dimethylated at K382 (residues 377–386; biotinylated 366–390 for microarray) (SSHLKSKKGQSTSRHKK(Me2)LMFKTEGP; also: biotin label, position not given here)”, the “anti-p53K382me2 antibody reactivity, fold weaker than with p53K381acK382me2 peptide” value [2] was 16 fold and the “chemical shift changes in 1H,15N HSQC spectra of TTD (in words)” value (53BP1 TTD, wild type) was “most significant changes in the K382me2-binding cage”.

With “p53K382me2K386ac: biotinylated p53 CTD peptide with K382me2 and K386ac (SSHLKSKKGQSTSRHKK(Me2)LMFK(Ac)TEGP; also: biotin label, position not given here)” the “GST-TTD binding” value (GST 53BP1-TTD) was “recognizes”.
